# According to publication PMC10716778 (The Journal of Biological Chemistry, 2023):
# Experiments:
# [1] = tested on: Escherichia coli Top10 vector control (no β-lactamase); assay: MIC by broth dilution, E. coli vector control; assay type: cell-based
# [2] = tested on: Escherichia coli expressing KPC-2; assay: MIC by broth dilution, E. coli expressing KPC-2; assay type: cell-based
# [3] = tested on: Escherichia coli expressing KPC-44; assay: MIC by broth dilution, E. coli expressing KPC-44; assay type: cell-based; settings: for fold lower MIC than WT KPC-2: E. coli expressing KPC-44 vs KPC-2; for MIC: Escherichia coli
# [4] = biological target: T1, KPC-44 (Klebsiella pneumoniae, UniProt Q9F663, DUP260-274); assay type: biochemical; settings: for kcat / Km: substrate hydrolysis by KPC-44, 30 °C; for kcat: 50 mM sodium phosphate pH 7; for Km: pH 7; for fold lower kcat than KPC-2 / fold lower kcat/KM than KPC-2: KPC-44 vs KPC-2
# [5] = biological target: T2, KPC-2 (Klebsiella pneumoniae, UniProt Q9F663); assay: Decarbamylation/deborylation rate; assay type: biochemical; settings: jump dilution, 30 °C
# Outline: (§1)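 It was then diluted 100-fold into the same buffer and added to 200 μM nitrocefin at 1:10. Recovery of activity was followed continuously at A482, 30 °C. Vaborbactam deborylation was run the same way.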
# [6] = biological target: T1, KPC-44; assay: Decarbamylation/deborylation rate; assay type: biochemical; settings: for k-2: KPC-44, jump dilution, 30 °C
# Outline: as §1
# [7] = biological target: T1, KPC-44; assay: Inhibition of nitrocefin hydrolysis; assay type: biochemical
# [8] = biological target: T2, KPC-2; assay: Steady-state kinetics of β-lactam hydrolysis by KPC-2; settings: substrate hydrolysis by KPC-2; 30 °C, 50 mM sodium phosphate pH 7
# [9] = biological target: T2, KPC-2; assay: Inhibition of nitrocefin hydrolysis; assay type: biochemical
# [10] = tested on: CC(C)(O/N=C(\C(=O)N[C@@H]1C(=O)N2C(C(=O)[O-])=C(C[n+]3ccccc3)CS[C@H]12)c1csc(N)n1)C(=O)O; assay: purified protein, by the assay type; settings: other: substrate hydrolysis by KPC-2, 30 °C, pH 7
# [11] = tested on: C[C@@H](O)[C@H]1C(=O)N2C(C(=O)O)=C(SCCN=CN)C[C@H]12; assay: purified protein, by the assay type; settings: other: substrate hydrolysis by KPC-2, 30 °C, pH 7
# [12] = tested on: C[C@@H](O)[C@H]1C(=O)N2C(C(=O)O)=C(S[C@@H]3CN[C@H](C(=O)N(C)C)C3)[C@H](C)[C@H]12; assay: purified protein, by the assay type; settings: other: substrate hydrolysis by KPC-2, 30 °C, pH 7
molecule,measurement,setting,value
CC1(C)S[C@@H]2[C@H](NC(=O)[C@H](N)c3ccccc3)C(=O)N2[C@H]1C(=O)O [Ampicillin],MIC,[1],4 µg/mL
same,MIC,[2],128 µg/mL
same,fold lower MIC than WT KPC-2,[3],2 fold
same,MIC,[3],64 µg/mL
same,kcat,[4],126 ± 5 s⁻¹
same,Km,[4],232 ± 22 µM
NC(=O)[C@@H]1CC[C@@H]2CN1C(=O)N2OS(=O)(=O)O [Avibactam],k-2,[5],(9.6 ± 0.020) × 10^−5 s^−1
same,k-2,[6],(7.1 ± 0.32) × 10^−5 s^−1
CC(C)(O/N=C(\C(=O)N[C@@H]1C(=O)N2C(C(=O)[O-])=C(C[n+]3ccccc3)CS[C@H]12)c1csc(N)n1)C(=O)O [Ceftazidime],MIC,[1],0.5 µg/mL
same,MIC,[2],2 µg/mL
same,MIC,[3],8 µg/mL
O=C(O)[C@H]1/C(=C/CO)O[C@@H]2CC(=O)N21 [Clavulanate],IC50,[7],4800 ± 170 nM
C[C@@H](O)[C@H]1C(=O)N2C(C(=O)O)=C(SCCN=CN)C[C@H]12 [Imipenem],MIC,[1],0.25 µg/mL
same,MIC,[2],1.5 µg/mL
same,fold lower MIC than WT KPC-2,[3],2 fold
same,fold higher MIC than negative control,[3]; E. coli expressing KPC-44 vs no β-lactamase control,3 fold
same,MIC,[3],0.75 µg/mL
same,fold lower kcat than KPC-2,[4],8 fold
same,fold lower kcat/KM than KPC-2,[4],4 fold
same,kcat,[4],6.4 ± 0.33 s⁻¹
same,Km,[4],57 ± 7.1 µM
C[C@@H](O)[C@H]1C(=O)N2C(C(=O)O)=C(S[C@@H]3CN[C@H](C(=O)N(C)C)C3)[C@H](C)[C@H]12 [Meropenem],MIC,[1],0.25 µg/mL
same,MIC,[2],0.375 µg/mL
same,MIC,[3],0.25 µg/mL
same,fold lower kcat than KPC-2,[4],7 fold
same,fold lower kcat/KM than KPC-2,[4],3 fold
same,kcat,[4],0.46 ± 0.022 s⁻¹
same,Km,[4],7.3 ± 1.4 µM
O=C(Cc1cccs1)N[C@@H]1C(=O)N2C(C(=O)O)=C(/C=C/c3ccc([N+](=O)[O-])cc3[N+](=O)[O-])CS[C@H]12 [Nitrocefin],kcat,[4],20 ± 0.67 s⁻¹
same,Km,[4],16 ± 1.4 µM
same,kcat,[8],130 ± 2.2 s⁻¹
O=C(O)C[C@@H]1CC[C@H](NC(=O)Cc2cccs2)B(O)O1 [Vaborbactam],IC50,[9],130 ± 5.4 nM
same,IC50,[7],220 ± 0.92 nM
same,fold difference in IC50 (less potent versus KPC-44 compared to KPC-2),[7]; KPC-44 vs KPC-2,less than 2 fold
same,k-2,[5],(1.2 ± 0.014) × 10^−5 s^−1
same,k-2,[6],(2.9 ± 0.047) × 10^−5 s^−1
same,fold higher k-2 than KPC-2,[6]; KPC-44 vs KPC-2,3 fold
KPC-2 (Klebsiella pneumoniae),kcat,[10],> 0.8 s⁻¹
same,kcat/Km,[10],1100 ± 66 M⁻¹ s⁻¹
same,Km,[11],130 ± 33 µM
same,kcat,[11],50 ± 4.5 s⁻¹
same,kcat/Km,[11],380000 ± 100000 M⁻¹ s⁻¹
same,Km,[12],19 ± 2.9 µM
same,kcat,[12],3.3 ± 0.18 s⁻¹
same,kcat/Km,[12],170000 ± 28000 M⁻¹ s⁻¹
